# Laboratory results reported in ChEMBL document CHEMBL4665625, “New pyrido[3,4-g]quinazoline derivatives as CLK1 and DYRK1A inhibitors: synthesis, biological evaluation and binding mode analysis” (Eur J Med Chem, 2019).
# What was measured:
# [1] = biological target: T1, Cyclin-dependent kinase 5/CDK5 activator 1 (Homo sapiens) (UniProt Q00535+Q15078); experiment: Inhibition of recombinant human CDK5/p25 expressed in bacteria assessed as residual activity at 10 uM using histone H1 as substrate in presence of [gamma-33P]ATP relative to control
# T1 sequence (Q00535 whole entry): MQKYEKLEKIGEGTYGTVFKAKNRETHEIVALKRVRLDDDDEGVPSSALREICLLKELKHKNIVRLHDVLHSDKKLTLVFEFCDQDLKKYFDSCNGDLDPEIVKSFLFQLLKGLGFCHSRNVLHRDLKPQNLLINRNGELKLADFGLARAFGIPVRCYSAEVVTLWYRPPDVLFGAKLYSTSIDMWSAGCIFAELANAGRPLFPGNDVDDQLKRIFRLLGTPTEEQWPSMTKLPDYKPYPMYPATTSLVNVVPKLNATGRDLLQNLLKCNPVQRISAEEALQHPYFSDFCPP
# T1 sequence (Q15078 99-307 partner limits assumed): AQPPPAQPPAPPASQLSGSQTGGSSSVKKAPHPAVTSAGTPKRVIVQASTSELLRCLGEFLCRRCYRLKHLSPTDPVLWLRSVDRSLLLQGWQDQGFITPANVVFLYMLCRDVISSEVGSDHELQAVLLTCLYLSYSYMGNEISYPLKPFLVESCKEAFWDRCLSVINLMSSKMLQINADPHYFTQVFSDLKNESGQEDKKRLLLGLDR
# Summary of the method: (§1)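 Human recombinant CDK5/p25 (bacterially expressed) assayed with 0.8 μg/μl histone H1 as substrate and 15 μM [γ-33P]ATP. Residual activity versus DMSO controls, triplicate.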
# [2] = biological target: Dual specificity protein kinase CLK1 (Mus musculus) (UniProt P22518); experiment: Inhibition of recombinant mouse CLK1 expressed in bacteria assessed as residual activity at 1 uM using GRSRSRSRSRSR as substrate in presence of [gamma-33P]ATP relative to control
# Dual specificity protein kinase CLK1 (Mus musculus), sequence (P22518 whole entry, looked up): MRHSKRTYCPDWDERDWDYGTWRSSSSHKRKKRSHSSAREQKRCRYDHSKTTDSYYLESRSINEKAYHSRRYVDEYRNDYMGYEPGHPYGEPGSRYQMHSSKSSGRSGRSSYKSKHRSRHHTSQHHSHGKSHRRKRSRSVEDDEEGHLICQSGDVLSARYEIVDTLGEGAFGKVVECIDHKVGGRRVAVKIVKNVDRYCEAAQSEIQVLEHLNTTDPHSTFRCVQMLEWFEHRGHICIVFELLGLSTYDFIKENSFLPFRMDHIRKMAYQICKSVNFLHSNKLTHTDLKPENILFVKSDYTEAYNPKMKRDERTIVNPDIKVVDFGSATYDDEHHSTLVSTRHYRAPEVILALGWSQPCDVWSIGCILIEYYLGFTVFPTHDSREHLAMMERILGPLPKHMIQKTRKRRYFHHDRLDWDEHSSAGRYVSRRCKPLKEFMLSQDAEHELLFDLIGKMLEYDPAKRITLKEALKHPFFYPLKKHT
# [3] = biological target: T1, Cyclin-dependent kinase 5/CDK5 activator 1 (Homo sapiens); experiment: Inhibition of recombinant human CDK5/p25 expressed in bacteria assessed as residual activity at 1 uM using histone H1 as substrate in presence of [gamma-33P]ATP relative to control; summary of the method: as §1
# [4] = biological target: Dual specificity tyrosine-phosphorylation-regulated kinase 1A (Rattus norvegicus) (UniProt Q63470); experiment: Inhibition of rat DYRK1A kinase domain (1 to 499 residues) expressed in bacteria assessed as residual activity at 10 uM using KKISGRLSPIMTEQ as substrate in presence of [gamma-33P]ATP relative to control
# Summary of the method: (§2)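 Buffer: 10 mM MgCl2, 1 mM EGTA, 1 mM DTT, 25 mM Tris-HCl pH 7.5, 50 μg/ml heparin, 0.15 mg/ml BSA.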
# Sus scrofa domesticus [5] = species on record: Sus scrofa domesticus; experiment: Inhibition of porcine brain CK1delta/epsilon assessed as residual activity at 10 uM using RRKHAAIGSpAYSITA as substrate in presence of [gamma-33P]ATP relative to control; assay type: tissue-based
# [6] = biological target: T2, Glycogen synthase kinase-3 (Sus scrofa) (UniProt B2LUN4+I6LNT8); experiment: Inhibition of porcine brain GSK-3alpha/beta assessed as residual activity at 10 uM using YRRAAVPPSPSLSRHSSPHQSpEDEEE as substrate in presence of [gamma-33P]ATP relative to control; assay type: tissue-based; details: Sus scrofa domesticus
# Sus scrofa domesticus [7] = species on record: Sus scrofa domesticus; experiment: Inhibition of porcine brain CK1delta/epsilon assessed as residual activity at 1 uM using RRKHAAIGSpAYSITA as substrate in presence of [gamma-33P]ATP relative to control; assay type: tissue-based
# [8] = biological target: T2, Glycogen synthase kinase-3 (Sus scrofa); experiment: Inhibition of porcine brain GSK-3alpha/beta assessed as residual activity at 1 uM using YRRAAVPPSPSLSRHSSPHQSpEDEEE as substrate in presence of [gamma-33P]ATP relative to control; assay type: tissue-based; details: Sus scrofa domesticus
# Summary of the method: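 Affinity-purified porcine brain GSK-3α/β with 0.01 µg/µl GS-1 peptide (phosphoserine-primed) as substrate and 15 µM [γ-33P]ATP. Buffer was 25 mM Tris-HCl pH 7.5, 10 mM MgCl2, 1 mM EGTA, 1 mM DTT, 50 µg/ml heparin and 0.15 mg/ml BSA. Radioactive incorporation was compared with DMSO-dilution controls, in triplicate.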
# [9] = biological target: Dual specificity tyrosine-phosphorylation-regulated kinase 1A (Rattus norvegicus) (UniProt Q63470); experiment: Inhibition of rat DYRK1A kinase domain (1 to 499 residues) expressed in bacteria assessed as residual activity at 1 uM using KKISGRLSPIMTEQ as substrate in presence of [gamma-33P]ATP relative to control; summary of the method: as §2
# [10] = biological target: Dual specificity protein kinase CLK1 (Mus musculus) (UniProt P22518); experiment: Inhibition of recombinant mouse CLK1 expressed in bacteria assessed as residual activity at 10 uM using GRSRSRSRSRSR as substrate in presence of [gamma-33P]ATP relative to control
# U2OS = experiment: Antiproliferative activity against human U2OS cells assessed as cell viability at 2 uM after 48 hrs by CellTiter96 AQueous assay relative to control; assay type: functional; details: read-out: Activity
# Summary of the method: (§3)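 Cells grown in McCoy's 5a (HCT116), DMEM (SH-SY5Y, MDA-MB231, U-2 OS) or DMEM:F12 (hTERT-RPE1), each with 10% fetal calf serum, 2 mM L-glutamine, penicillin/streptomycin. Exposed to compound at 2 μM for 48 h; viability read by CellTiter96 AQueous per manufacturer, as % of DMSO-treated cells. Triplicate, mean ± SD; staurosporine as positive control.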
# MDA-MB-231 = experiment: Antiproliferative activity against human MDA-MB-231 cells assessed as cell viability at 2 uM after 48 hrs by CellTiter96 AQueous assay relative to control; assay type: functional; details: read-out: Activity; summary of the method: as §3
# [11] = biological target: Dual specificity protein kinase CLK1 (Mus musculus, UniProt P22518); experiment: Inhibition of recombinant mouse CLK1 expressed in bacteria using GRSRSRSRSRSR as substrate in presence of [gamma-33P]ATP
# Dual specificity protein kinase CLK1, sequence (P22518 whole entry): as the sequence (P22518 whole entry, looked up) above
# SH-SY5Y = experiment: Antiproliferative activity against human SH-SY5Y cells assessed as cell viability at 2 uM after 48 hrs by CellTiter96 AQueous assay relative to control; assay type: functional; details: read-out: Activity; summary of the method: as §3
# HCT-116 = experiment: Antiproliferative activity against human HCT116 cells assessed as cell viability at 2 uM after 48 hrs by CellTiter96 AQueous assay relative to control; assay type: functional; details: read-out: Activity; summary of the method: as §3
# [12] = Antiproliferative activity against hTERT-RPE1 cells assessed as cell viability at 2 uM after 48 hrs by CellTiter96 AQueous assay relative to control; assay type: cell-based, TERT-RPE1; details: human, read-out: Activity; summary of the method: as §3
SMILES,Activity [1],Activity [2],Activity [3],Activity [4],Activity (Sus scrofa domesticus [5]),Activity [6],Activity (Sus scrofa domesticus [7]),Activity [8],Activity [9],Activity [10],viability at 2 µM (U2OS),viability at 2 µM (MDA-MB-231),IC50 [11],viability at 2 µM (SH-SY5Y),viability at 2 µM (HCT-116),"viability at 48 h, 2 µM [12]"
O=[N+]([O-])c1c2ccncc2cc2cnc(-c3ccccc3)nc12,62%,71%,100%,38%,57%,100%,100%,100%,100%,17%,,,,,,
CNc1ncc2cc3cnccc3c([N+](=O)[O-])c2n1,38%,5%,73%,13%,45%,51%,98%,70%,39%,2%,19.5%,41%,18 nM,52%,22%,36%
CCN(CC)CCNc1ncc2cc3cnccc3c([N+](=O)[O-])c2n1,79%,46%,100%,47%,78%,26%,91%,74%,88%,8%,,,,,,
CN1CCN(CCCNc2ncc3cc4cnccc4c([N+](=O)[O-])c3n2)CC1,48%,22%,100%,3%,32%,2%,92%,59%,54%,8%,2.5%,11.7%,133 nM,36%,9.7%,25.8%
Nc1c2ccncc2cc2cnc(NCCN3CCCC3)nc12,51%,33%,100%,7%,61%,29%,90%,62%,54%,4%,,,,,,
Nc1ncc2cc3cnccc3c(N)c2n1,,,,,,,,,,,0.4%,43.4%,,0.9%,1.3%,0.2%
O=[N+]([O-])c1c2ccncc2cc2cnc(NCCN3CCCCC3)nc12,85%,42%,96%,26%,37%,1%,81%,39%,52%,1%,,,,,,
CN(C)CCNc1ncc2cc3cnccc3c([N+](=O)[O-])c2n1,52%,22%,100%,17%,36%,21%,100%,70%,89%,5%,3.3%,9.4%,62 nM,42.7%,13.3%,29.2%
O=[N+]([O-])c1c2ccncc2cc2cnc(NCCCN3CCCCC3)nc12,53%,16%,100%,6%,34%,24%,100%,76%,56%,7%,,,125 nM,,,
Nc1c2ccncc2cc2cnc(NCCN3CCCCC3)nc12,76%,44%,95%,16%,52%,24%,74%,43%,37%,11%,,,,,,
